Assay results from ChEMBL document CHEMBL1146062, “Synthesis of 3-benzyl-2-substituted quinoxalines as novel monoamine oxidase A inhibitors” (Bioorg Med Chem Lett, 2006).

Legend:
[1] = biological target: T1, Amine oxidase [flavin-containing] A (Rattus norvegicus, UniProt P21396); test: Inhibition of rat liver mitochondria MAOA at 100 uM
T1 sequence (P21396 whole entry): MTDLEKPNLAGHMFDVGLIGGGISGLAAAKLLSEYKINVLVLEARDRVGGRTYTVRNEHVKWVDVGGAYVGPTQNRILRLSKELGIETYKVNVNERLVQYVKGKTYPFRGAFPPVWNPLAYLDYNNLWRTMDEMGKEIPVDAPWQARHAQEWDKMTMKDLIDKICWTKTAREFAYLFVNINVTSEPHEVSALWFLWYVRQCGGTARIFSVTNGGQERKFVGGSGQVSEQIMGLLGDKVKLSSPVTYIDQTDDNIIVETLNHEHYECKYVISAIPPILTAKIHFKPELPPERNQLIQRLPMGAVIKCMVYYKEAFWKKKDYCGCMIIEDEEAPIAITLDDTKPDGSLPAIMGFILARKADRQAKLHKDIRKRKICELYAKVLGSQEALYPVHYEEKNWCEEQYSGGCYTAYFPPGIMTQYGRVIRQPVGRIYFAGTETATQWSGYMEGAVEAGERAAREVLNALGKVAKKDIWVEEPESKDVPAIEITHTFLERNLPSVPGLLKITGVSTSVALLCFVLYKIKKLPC
Method in brief: (§1)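 MAO-A activity was measured in rat liver mitochondria with serotonin (5HT) as substrate. Test compounds were used at a final concentration of 1 × 10^-4 M, and inhibition was determined.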

[2] = biological target: T1, Amine oxidase [flavin-containing] A; test: Inhibition of rat liver mitochondria MAOA; method in brief: as §1
[3] = biological target: T2, Amine oxidase [flavin-containing] B (Rattus norvegicus, UniProt P19643); test: Inhibition of rat liver mitochondria MAOB
T2 sequence (P19643 whole entry): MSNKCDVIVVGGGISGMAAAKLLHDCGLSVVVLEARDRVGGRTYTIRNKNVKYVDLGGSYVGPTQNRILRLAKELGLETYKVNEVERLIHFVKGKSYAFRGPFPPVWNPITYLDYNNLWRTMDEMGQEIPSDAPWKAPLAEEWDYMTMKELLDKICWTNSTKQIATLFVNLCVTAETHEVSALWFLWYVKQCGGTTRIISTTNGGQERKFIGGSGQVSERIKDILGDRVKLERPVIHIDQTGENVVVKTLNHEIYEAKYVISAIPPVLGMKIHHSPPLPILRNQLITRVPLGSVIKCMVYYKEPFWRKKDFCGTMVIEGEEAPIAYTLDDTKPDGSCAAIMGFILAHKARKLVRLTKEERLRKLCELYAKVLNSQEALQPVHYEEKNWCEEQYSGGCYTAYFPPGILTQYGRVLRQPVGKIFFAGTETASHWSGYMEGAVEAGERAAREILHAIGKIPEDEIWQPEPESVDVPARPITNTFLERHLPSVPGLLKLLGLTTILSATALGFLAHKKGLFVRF

Mus musculus [4] = test: Toxicity in mouse upto 250 mg/kg, po; assay type: organism-based; design: dose 250 mg/kg, route oral; settings: in vivo
Method in brief: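 Acute oral toxicity was assessed in male mice. Tolerability and mortality were recorded at doses up to […].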

Mus musculus [5] = test: Toxicity in mouse upto 125 mg/kg administered by parenteral route; assay type: organism-based; design: dose 125 mg/kg; settings: in vivo

SMILES	inhibition at 100 µM [1]	IC50 [2]	IC50 [3]	Activity (Mus musculus [4])	Activity (Mus musculus [5])
NNc1nc2cc(Cl)c(Cl)cc2nc1Cc1ccccc1	42%	0.0076 µM	74 µM	Non-toxic	Non-toxic
NNc1nc2ccccc2nc1Cc1ccccc1	54.1%	0.0088 µM	840 µM	Non-toxic	Non-toxic
Clc1ccc(Cc2nc3ccccc3nc2NCCN2CCOCC2)cc1	50.5%	0.0017 µM	360 µM	Non-toxic	Non-toxic
CNCCNc1nc2ccccc2nc1Cc1ccccc1	40.9%	0.092 µM	790 µM	Non-toxic	Non-toxic
NNc1nc2ccccc2nc1Cc1ccc(Cl)cc1	49.5%	0.0021 µM	570 µM	Non-toxic	Non-toxic
Clc1cc2nc(Cc3ccccc3)c(NCCN3CCOCC3)nc2cc1Cl	40%	0.073 µM	960 µM	Non-toxic	Non-toxic
OCCNc1nc2ccccc2nc1Cc1ccccc1	46%	0.0037 µM	86 µM	Non-toxic	Non-toxic
c1ccc(Cc2nc3ccccc3nc2NCCN2CCOCC2)cc1	46.1%	0.0013 µM	840 µM	Non-toxic	Non-toxic
